Source: PubChem BioAssay
TAAR1 agonist – human TAAR1 agonists, primary screen, Fluo-8 calcium fluorescence, CHO RD-HGA16 cells; Trace amine-associated receptor 1 (Homo sapiens), Q96RJ0; vehicle wells 0%, saturating PEA agonist 100%; activation, % at 3 µM; 360,000 tested, 0.99% active;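 active = activation above the mean activation of all test compounds in the run plus 3 SD, cut at about 38% in these data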
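Repeats: no replicates (n 1) | Material: CHO-derived RD-HGA16 cells with stable Gα16 and human TAAR1 | Technique: Kinetic Fluo-8 calcium fluorescence | Schedule: 17-24 h seeding, 75 min 37 °C dye, 30 min RT | Evaluation: % activation from peak over basal fluorescence ratio, DMSO-to-PEA scaled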
OX1R antag-1 – OX1R (HCRTR1) antagonists, primary screen, fluorescence, CHO/OX1R cells, Fluo-8 calcium, orexin A; Fluo-8 calcium fluorescence; inhibition, % at 5 µM; 330,000 tested, 0.43% active;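 active = inhibition above its plate's threshold, mean inhibition of all tested compounds on the plate plus 3 SD, cut at about 37% in these data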
Target sequence (O43613 whole entry, looked up): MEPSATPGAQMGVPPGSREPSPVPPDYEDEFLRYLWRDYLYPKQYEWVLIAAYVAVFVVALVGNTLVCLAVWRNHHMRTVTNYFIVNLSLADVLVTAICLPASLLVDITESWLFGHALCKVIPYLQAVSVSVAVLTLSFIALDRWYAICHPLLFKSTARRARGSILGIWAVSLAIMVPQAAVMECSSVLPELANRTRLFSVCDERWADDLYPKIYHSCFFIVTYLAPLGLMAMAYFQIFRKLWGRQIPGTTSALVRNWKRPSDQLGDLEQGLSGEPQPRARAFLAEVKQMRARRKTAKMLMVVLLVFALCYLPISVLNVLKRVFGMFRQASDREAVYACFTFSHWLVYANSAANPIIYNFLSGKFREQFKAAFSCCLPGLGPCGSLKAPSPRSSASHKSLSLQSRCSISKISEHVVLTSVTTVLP
CHO parental Ca – ATP-evoked calcium signal inhibitors, parental CHO, primary screen, counter-screen for OX1R antagonist project, cell-based, fluorescence, Fluo-8 calcium dye. inhibition, % at 5.6 µM. AID 463079, 2010. 330,000 tested, 0.63% active. parental CHO-K1, ATP-induced calcium, Fluo-8 fluorescence;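 active = inhibition above that plate's mean sample inhibition plus 3 SD, cut at about 26% in these data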
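Assay system: parental CHO cells; Read-out basis: percent inhibition of ATP-evoked calcium rise, normalized to controls; Benchmarks: ATP and no-ATP DMSO wells; Compound dosing: single nominal dose of 5.6 µM per compound; Signal: Fluo-8 calcium dye fluorescence; Also added: ATP as calcium-mobilizing challenge; Repeats: singlicate.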
GPR7 antag – GPR7 receptor antagonists, primary screen, cell-based, fluorescence, single concentration | Neuropeptides B/W receptor type 1 (Homo sapiens), P48145 | GPR7-expressing cells, fluorescence antagonist assay | inhibition, % at 4.4 µM | 290,000 tested, 1.1% active | AID 1861, 2009; in the data active = inhibition above about 16%, passing the limit was not always enough;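 note: cells stimulated with the agonist NPW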
OX1R antag-2 – antagonists of human orexin 1 receptor (OX1R); Orexin/Hypocretin receptor type 1 (Homo sapiens), O43613; OX1R-expressing cells, FRET antagonist read-out; inhibition, % at 6.6 µM; 330,000 tested, 1.8% active; in the data active = inhibition mostly above about 38%, no sharp cut-off; inactive = mostly below about 40%
TAAR1 antag – human TAAR1 antagonists, primary screen, Fluo-8 calcium fluorescence, CHO RD-HGA16 cells; Trace amine-associated receptor 1 (Homo sapiens), Q96RJ0; antagonist; inhibition, % at 3 µM; 360,000 tested, 1.5% active; AID 624466, 2012;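 active = inhibition above a per-plate cutoff, the mean inhibition of test compounds on that plate plus 3 SD, cut at about 49% in these data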
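Test system: hTAAR1-expressing CHO RD-HGA16 cells, Gα16-coupled; Probe or stimulus: EC80 β-phenethylamine stimulus; Compound dosing: single nominal final test compound concentration of 3 µM; Timing: 140 s kinetic read after compound, 140 s after agonist; Signal: Fluo-8 calcium-sensitive fluorescence; Measure: % inhibition of agonist calcium response; Controls: DMSO and EC80 PEA controls.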
OX1R HTRF confirm – OX1R (HCRTR1) antagonists, confirmation, cell-based, HTRF; shares compounds with OX1R antag-2; OX1R-expressing cells, HTRF antagonist assay; inhibition, % at 6.6 µM; 1,800 tested, 49% active; AID 492964, 2010; in the data active = inhibition above about 55%;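 note: CHO cells expressing OX1R stimulated with orexin A at about EC80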
CHO-K1 HTRF cnt – signal inhibition in parental CHO-K1 cells, counter-screen for OX1R antagonist project, cell-based, HTRF; shares compounds with OX1R antag-2; HTRF counterscreen; inhibition, % at 6.6 µM; 1,800 tested, 48% active; AID 493232, 2011; in the data active = inhibition above about 17%
Numbers stand for hits; 0 = inactive; - = no result shown; + = active, no number; ! = a repeat was not active. Compounds with a hit are over-represented: about 4.6% of the library has one in this group of screens.

SMILES	TAAR1 agonist	OX1R antag-1	CHO parental Ca	GPR7 antag	OX1R antag-2	TAAR1 antag	OX1R HTRF confirm	CHO-K1 HTRF cnt
CCOn1c(=O)c(-c2ccc(OC)c(OC)c2)[n+]([O-])c2ccccc21	0	0	0	0	103.2	0	0	37.0
O=C(NCc1ccccc1)[C@@H]1CCCN1C(=O)[C@H]1CCCN1C(=O)c1ccccc1	0	-	-	-	-	0	-	-
O=C(NC(=S)Nc1cccc2cccnc12)c1cccs1	0	0	0	0	94.8	0	92.6	0
CCOC(=O)COc1ccc2cc(C(=O)OCC)c(=O)oc2c1	0	0	0	0	110.4	0	0	38.4
O=C(c1cccc([N+](=O)[O-])c1)N1CCOCC1	0	0	0	0	0	0	-	-
O=C1Nc2c(Cl)cc(Cl)cc2C12Nc1ccccc1S2 (configuration not stated)	0	-	-	-	-	0	-	-
CN(C)c1ccc(/C=c2\sc3n(c2=O)CCCN=3)cc1	0	0	0	0	116	0	0	31
O=[N+]([O-])c1ccc(NCCCN2CCOCC2)c([N+](=O)[O-])c1	0	0	0	0	170.7	0	0	72.3
C=CCOn1c(=O)c(-c2ccccc2)[n+]([O-])c2ccccc21	0	0	0	0	122.4	0	0	46.7
CCOC(=O)c1c(N)n(CCOC(=O)c2cccs2)c2nc3ccccc3nc12	0	0	0	0	78.3	0	55.6	0
O=C(NCCO)c1ccc2nc(-c3ccco3)c(-c3ccco3)nc2c1	0	0	0	0	108.5	0	0	58.2
COc1ccc(N2CCN(CCNC(=O)CCS(=O)(=O)c3cccc4nsnc34)CC2)cc1	-	0	0	0	85.0	-	0	75.7
CCc1ccc(-c2csc(NC(=O)C3=COCCO3)n2)cc1	0	0	0	-	0	0	-	-
O=[N+]([O-])c1cccc(OCc2cn3cccnc3n2)c1	0	0	0	0	130	0	0	27
COc1cc2c(cc1NC(=O)CCCCCN1C(=O)CCC1=O)oc1ccccc12	0	0	0	0	80	0	84	0
O=C(/C=C/c1cccc(F)c1)c1ccc(N2CCOCC2)cc1	0	0	0	0	0	0	-	-
O=C(CCN1C(=O)c2cccc3cccc(c23)C1=O)N1CCOCC1	0	0	0	0	80	0	0	64
O=C(NCc1ccccc1)[C@H]1CCCN1C(=O)[C@H]1CCCN1C(=O)N1CCCCC1	0	-	-	-	-	0	-	-
CCN(C(=O)c1cc(Cl)ccc1Cl)C1CCS(=O)(=O)C1 (configuration not stated)	0	0	0	-	0	0	-	-
O=C1OCC/C1=C\NCCCCCCCCN/C=C1\CCOC1=O	0	-	-	-	-	0	-	-
COc1cc(C(=O)O)nc2ccc([N+](=O)[O-])cc12	0	0	0	0	88	0	60	98
Cc1c(Cl)cccc1NC(=O)c1cc(-c2ccccc2O)n[nH]1	0	0	0	0	81	0	0	0
O=C1C(=O)c2ccccc2C(O)=C1CCCCl	-	0	0	0	80	-	77	96
CC(C)(C)c1ccc(S(=O)(=O)O/N=C2/CCCCC2c2ccc([N+](=O)[O-])cc2[N+](=O)[O-])cc1 (configuration not stated)	0	0	0	0	115.0	0	0	46.8
CCOC(=O)N[C@@H](CC(C)C)C(=O)N1CCC[C@H]1C(=O)NCc1ccccc1	0	-	-	-	-	0	-	-
SMILES	TAAR1 agonist	OX1R antag-1	CHO parental Ca	GPR7 antag	OX1R antag-2	TAAR1 antag	OX1R HTRF confirm	CHO-K1 HTRF cnt
COC(=O)c1c(NC(=O)c2ccccc2)sc(C(N)=O)c1C	0	0	0	0	95	0	0	0
COc1ccc(N2CCN(c3nc(Nc4ccc(F)cc4)nc(OC)n3)CC2)cc1	-	-	-	0	-	-	-	-
CCOn1c(=O)c(-c2ccc(OC)cc2)[n+]([O-])c2ccccc21	0	0	0	0	120.6	0	0	38.1
CC(=O)c1sc(NC(=O)C2(F)C(F)(F)C(F)(F)C(F)(F)C(F)(F)C2(F)F)nc1C	0	0	0	0	79.9	0	70.8	26.2
O=[N+]([O-])c1cccc(CSC2=NCCN2S(=O)(=O)c2ccccc2)c1	0	0	0	0	0	0	-	-
O=C(N/N=C/c1ccc2c(c1)OCO2)c1cccc2ccccc12	0	0	0	0	0	0	-	-
Cc1cc(OCC(=O)NCCc2c[nH]c3ccccc23)c2c(C)c(C)c(=O)oc2c1	0	0	0	0	86	0	0	0
Cc1cccnc1Nc1nc(-c2ccc(O)c(O)c2)cs1	0	0	0	0	0	0	-	-
COc1cc(OC)cc(C(=O)Nc2ccc3nc4n(c(=O)c3c2)CCCCC4)c1	0	0	0	0	0	0	-	-
O=S(=O)(Nc1c(O)ccc2ccccc12)c1cccc2ccccc12	-	0	0	-	80.1	-	77.7	0
NS(=O)(=O)c1ccc(N/N=C/c2ccccc2C(=O)O)c([N+](=O)[O-])c1	0	0	0	0	161.3	0	0	73.8
O=C(CSCC(=O)N1CCN(c2ccccc2)CC1)Nc1nc(-c2ccc(Cl)s2)cs1	0	0	0	0	0	0	-	-
CN1C(=O)[C@@]2(O[C@H]3[C@H]4C=C[C@@H]([C@H]5C(=O)N(Cc6ccccc6)C(=O)[C@@H]45)N3C3=C2C(=O)CC3)c2ccccc21	0	-	-	-	-	0	-	-
COc1cccc2c1C(=O)C=C(C)C2=O	0	0	0	0	124.1	0	71.7	92.2
Cc1cc(C)c(NC(=O)C2CCCN2CCOC(=O)c2cccc([N+](=O)[O-])c2)c(C)c1 (configuration not stated)	0	0	0	0	97.5	0	70.1	0
CCOc1ccccc1N(C(=O)c1snc(C(N)=O)c1N)C(C(=O)NC1CCCC1)c1cccs1 (configuration not stated)	0	0	0	0	0	0	-	-
Cc1c(O)nc2ccccn2c1=O	0	0	0	0	0	0	-	-
COc1ccc(C(=O)C(=O)N2CCN(S(=O)(=O)c3cccc4c(N(C)C)cccc34)CC2)cc1OC	0	-	-	-	-	0	-	-
